Experimental data reported in ChEMBL document CHEMBL3580560, “Isolation, Structural Modification, and HIV Inhibition of Pentacyclic Lupane-Type Triterpenoids from Cassine xylocarpa and Maytenus cuzcoina” (J Nat Prod, 2015).

Key:
[1] = system: Human immunodeficiency virus 1; assay: Antiviral activity against HIV1 NL4.3-Ren infected in human MT2 cells assessed as inhibition of viral growth at 10 uM measured 48 hrs post infection by luminometry; format: functional; settings: Human immunodeficiency virus 1, NL4.3-Ren, MT2, 48 h
[2] = Cytotoxicity against mock-infected human MT2 cells assessed as reduction in cell viability incubated for 48 hrs by cell-titer Glo assay; format: cell-based
Method in brief: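 Uninfected MT-2 cells received RPMI medium instead of viral supernatant and were treated in parallel with the same fivefold dilutions (100–0.032 μM). […] Values are the mean of at least three independent experiments.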

[3] = system: Human immunodeficiency virus 1; assay: Antiviral activity against HIV1 NL4.3-Ren infected in human MT2 cells assessed as inhibition of viral growth measured 48 hrs post infection by luminometry; format: functional, organism-based; settings: Human immunodeficiency virus 1, NL4.3-Ren, MT2, 48 h
Method in brief: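 MT-2 cells infected with X4-tropic HIV-1 NL4.3-Ren supernatant produced in 293T cells. Fivefold serial dilutions from 100 to 0.032 μM were tested. At 48 h postinfection, cells were lysed and Renilla luciferase RLU were measured. IC50 was fitted from the dose–response curve; values are the mean of at least three independent experiments.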

[4] = Selectivity index, ratio of CC50 for mock-infected human MT2 cells to IC50 for HIV1 NL4.3-Ren infected in human MT2 cells; format: functional
[5] = system: Human immunodeficiency virus 1; assay: Antiviral activity against HIV1 NL4.3-Ren infected in human MT2 cells assessed as inhibition of viral growth by measuring relative luminescence units at 10 uM measured 48 hrs post infection by luminometry relative to untreated control; format: functional; parameters: scale not given: the % may be the effect or the level left

SMILES | inhibition at 10 µM [1] | CC50 at 48 h [2] | IC50 [3] | Ratio CC50/IC50 [4] | Activity [5]
C=C(C=O)[C@@H]1CC[C@]2(COC(C)=O)CC[C@]3(C)[C@H](CC[C@@H]4[C@@]5(C)CC[C@H](O)C(C)(C)[C@@H]5CC[C@]43C)[C@@H]12 | > 50% | 14.2 µM | 1.7 µM | 8.2 | 0%
C=C(C=O)[C@@H]1CC[C@]2(C)CC[C@]3(C)[C@H](CC[C@@H]4[C@@]5(C)CCC(=O)C(C)(C)[C@@H]5[C@H](O)C[C@]43C)[C@@H]12 | > 50% | 10.4 µM | 7.9 µM | 1.3 | 5%
C=C1C(=O)O[C@@H]2C[C@]3(C)CC[C@]4(C)[C@H](CC[C@@H]5[C@@]6(C)CCC(=O)C(C)(C)[C@@H]6CC[C@]54C)[C@H]3[C@H]12 [OCHRACEOLIDE A] | > 50% | > 100 µM | 39 µM | >2.6 | 
C=C(C)[C@@H]1CC[C@]2(C=O)CC[C@]3(C)[C@H](CC[C@@H]4[C@@]5(C)CCC(=O)C(C)(C)[C@@H]5CC[C@]43C)[C@@H]12 [BETULONAL] | > 50% | 20 µM | 4.2 µM | 4.8 | 
C=C(C)[C@@H]1CC[C@]2(C)CC[C@]3(C)[C@@H](CC[C@@H]4[C@@]5(C)[C@@H](O)C[C@H](O)C(C)(C)[C@@H]5CC[C@]43C)[C@@H]12 [GLOCHIDIOL] | > 50% | 20 µM | 13.9 µM | 1.4 | 
C=C(C=O)[C@@H]1CC[C@]2(C)CC[C@]3(C)[C@H](CC[C@@H]4[C@@]5(C)CCC(=O)C(C)(C)[C@@H]5CC[C@]43C)[C@@H]12 | > 50% | 5.7 µM | 1.4 µM | 4.2 | 0%
C=C(C)[C@@H]1CC[C@]2(COC(C)=O)CC[C@]3(C)[C@H](CC[C@@H]4[C@@]5(C)CCC(=O)C(C)(C)[C@@H]5CC[C@]43C)[C@@H]12 | > 50% | 20 µM | 13.4 µM | 1.5 | 
C=C(C)[C@@H]1CC[C@]2(CO)CC[C@]3(C)[C@H](CC[C@@H]4[C@@]5(C)CC[C@@H](O)C(C)(C)[C@@H]5CC[C@]43C)[C@@H]12 [3-EPI-BETULIN] | > 50% | 20 µM | 8.8 µM | 2.3 | 
